Data on 2 compounds can be found in ChEMBL document CHEMBL3992541, “Combined treatment with zingerone and its novel derivative synergistically inhibits TGF-β1 induced epithelial-mesenchymal transition, migration and invasion of human hepatocellular carcinoma cells” (2017).

Activity calls are given as the source filed them. No cut-off for these calls is given here.

Experiment [1] relates to SNU-182. Description: Inhibition of TGFbeta1-induced epithelial-mesenchymal transition in human SNU182 cells assessed as reduction in downregulation of E-cadherin expression preincubated for 2 hrs followed by TGFbeta1 addition measured after 48 hrs in presence of zingerone by Western blot method. The experiment is classed as functional, cell-based. The method, boiled down: (§1)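 SNU182 cells pretreated 2 h with single agents (12.5 or 40 µM) or the mixture (20 and 40 µM), then stimulated with TGF-β1 5 ng/ml for 48 h. E-cadherin and Snail protein detected by Western blot, with GAPDH as loading control.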

For experiment [2], the target named is T1, NF-kappa-B inhibitor alpha (Homo sapiens) (UniProt P25963).
T1 sequence (whole entry): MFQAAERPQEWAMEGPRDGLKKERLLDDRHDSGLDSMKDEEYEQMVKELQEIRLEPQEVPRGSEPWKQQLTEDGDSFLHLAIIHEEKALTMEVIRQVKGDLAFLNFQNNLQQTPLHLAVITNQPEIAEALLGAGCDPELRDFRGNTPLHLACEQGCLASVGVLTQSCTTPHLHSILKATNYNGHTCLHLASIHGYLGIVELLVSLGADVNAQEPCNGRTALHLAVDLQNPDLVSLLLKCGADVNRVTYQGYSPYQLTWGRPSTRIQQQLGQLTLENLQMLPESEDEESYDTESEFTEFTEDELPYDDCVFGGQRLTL
Kind of experiment: Inhibition of TGFbeta1-induced IkB-alpha phosphorylation in human SNU182 cells at 20 to 40 uM preincubated for 2 hrs followed by TGFbeta1 addition measured after 120 mins in presence of zingerone by Western blot method. The experiment is classed as cell-based. The method, boiled down: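 SNU182 cells pretreated with the mixture (20 and 40 µM) for 2 h, then exposed to TGF-β1 for 120 min. IκB protein assessed by Western blot, with GAPDH loading control.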

In experiment [3] the test system is SNU-182. Kind of experiment: Growth inhibition of human SNU182 cells after 48 hrs by CCK8 assay. The experiment is classed as functional, cell-based.
Experiment [4] has as its target Mothers against decapentaplegic homolog 2 (Homo sapiens) (UniProt Q15796). Description: Inhibition of TGFbeta1-induced SMAD2 phosphorylation in human SNU182 cells at 20 to 40 uM preincubated for 2 hrs followed by TGFbeta1 addition measured after 48 hrs in presence of zingerone by Western blot method. The experiment is classed as cell-based. The essentials:
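SNU182 cells given the mixture (20 and 40 µM) for 2 h, then TGF-β1 5 ng/ml for 48 h. Smad2/3 phosphorylation by Western blot, with total Smad2/3 as loading control.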

The species named for experiment [5] is Homo sapiens. Description: Inhibition of TGFbeta1-induced NF-kB nuclear translocation in human SNU182 cells preincubated for 2 hrs followed by TGFbeta1 addition measured after 12 hrs in presence of zingerone by Western blot method. The experiment is classed as cell-based. The method, boiled down:
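Mixture added to SNU182 cells for 2 h before TGF-β1 for 12 h. Cytosolic and nuclear fractions analysed by Western blot for NF-κB, with COX4 as cytosolic and Lamin B1 as nuclear marker.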

Experiment [6] has as its target Transcription factor Jun (Homo sapiens) (UniProt P05412). Description: Inhibition of TGFbeta1-induced AP-1 binding activity in human SNU182 cells at 20 to 40 uM measured after 48 hrs in presence of zingerone by luciferase reporter gene assay. The experiment is classed as cell-based. The method, boiled down:
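SNU182 transfected with pGL4.44-AP-1-RE-Luc or empty pGL4.44, pretreated with the mixture (20 and 40 µM), then stimulated with TGF-β1 or DMSO. Luciferase reporter activity read. Mean±SD of triplicates.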

Experiment [7] has as its system SNU-182. Description: Growth inhibition of human SNU182 cells assessed as cell survival at 12.5 uM after 48 hrs by CCK8 assay relative to control. The experiment is classed as functional. As to conditions: SNU-182, 48 h, read-out: Survival. The essentials: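 SNU182 human hepatocellular carcinoma cells were exposed to compound at 6.25, 12.5, 25, 50 and 100 µM in serum-free DMEM for 48 h. Viability was read by CCK-8, where WST-8 is reduced by cellular dehydrogenases to a soluble formazan, and expressed as survival relative to vehicle control. Values are mean±SD of triplicates.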

The test system of experiment [8] is SNU-182. Description: Inhibition of TGFbeta1-induced epithelial-mesenchymal transition in human SNU182 cells assessed as reduction in MMP9 activity measured after 48 hrs in presence of zingerone by gelatin zymography assay. The experiment is classed as functional, cell-based. The essentials:
(§2)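 Cells serum-starved overnight in 0.2% FBS medium, then left untreated or given TGF-β 5 ng/ml and/or the mixture for 48 h. MMP-2 and MMP-9 activity in conditioned medium determined by gelatin zymography.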

Experiment [9] deals with SNU-182. Description: Growth inhibition of human SNU182 cells at <50 uM in presence of zingerone after 48 hrs by CCK8 assay. The experiment is classed as functional, cell-based.
Experiment [10] has as its system SNU-182. Description: Inhibition of TGFbeta1-induced epithelial-mesenchymal transition in human SNU182 cells assessed as reduction in MMP9 activity measured after 48 hrs in presence of (E)-1-(9-Ethyl-9H-carbazol-3-yl)-5-(4-hydroxy-3-methoxyphenyl)pent-1-en-3-one by gelatin zymography assay. The experiment is classed as functional, cell-based. The method, boiled down: as §2

Experiment [11] concerns SNU-182. Kind of experiment: Inhibition of TGFbeta1-induced epithelial-mesenchymal transition in human SNU182 cells assessed as reduction in upregulation of N-cadherin expression preincubated for 2 hrs followed by TGFbeta1 addition measured after 48 hrs in presence of (E)-1-(9-Ethyl-9H-carbazol-3-yl)-5-(4-hydroxy-3-methoxyphenyl)pent-1-en-3-one by Western blot method. The experiment is classed as functional, cell-based. The essentials:
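Pretreatment of SNU182 cells with the mixture at 20 and 40 µM for 2 h in serum-free medium, followed by TGF-β1 5 ng/ml for 48 h. N-cadherin and Snail detected by Western blot against GAPDH.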

For experiment [12], the system named is SNU-182. Kind of experiment: Inhibition of TGFbeta1-induced epithelial-mesenchymal transition in human SNU182 cells assessed as reduction in downregulation of E-cadherin expression preincubated for 2 hrs followed by TGFbeta1 addition measured after 48 hrs in presence of (E)-1-(9-Ethyl-9H-carbazol-3-yl)-5-(4-hydroxy-3-methoxyphenyl)pent-1-en-3-one by Western blot method. The experiment is classed as functional, cell-based. The method, boiled down: as §1

The subject of experiment [13] is SNU-182. Description: Inhibition of TGFbeta1-induced invasion in human SNU182 cells at 40 uM measured after 48 hrs in presence of (E)-1-(9-Ethyl-9H-carbazol-3-yl)-5-(4-hydroxy-3-methoxyphenyl)pent-1-en-3-one by microscopic method. The experiment is classed as functional, cell-based. The method, boiled down:
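Matrigel invasion chamber: SNU182 cells in the inner chamber received TGF-β1 with or without the mixture for 48 h. Cells on the lower surface stained, imaged at 200×, and counted. Mean±SD of triplicates.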

The species entered for experiment [14] is Homo sapiens. Kind of experiment: Inhibition of TGFbeta1-induced NF-kB binding activity in human SNU182 cells at 20 to 40 uM measured after 48 hrs in presence of (E)-1-(9-Ethyl-9H-carbazol-3-yl)-5-(4-hydroxy-3-methoxyphenyl)pent-1-en-3-one by luciferase reporter gene assay. The experiment is classed as cell-based. The essentials: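 Cells transfected with pGL4.32-NF-κB-RE-Luc or empty pGL4.32, then treated with the mixture and/or TGF-β1. Luciferase reporter activity read. Mean±SD of triplicates.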

The subject of experiment [15] is SNU-182. Description: Growth inhibition of human SNU182 cells at <50 uM after 48 hrs by CCK8 assay. The experiment is classed as functional, cell-based.
In experiment [16] the test system is SNU-182. Kind of experiment: Inhibition of TGFbeta1-induced epithelial-mesenchymal transition in human SNU182 cells assessed as reduction in MMP2 activity measured after 48 hrs in presence of (E)-1-(9-Ethyl-9H-carbazol-3-yl)-5-(4-hydroxy-3-methoxyphenyl)pent-1-en-3-one by gelatin zymography assay. The experiment is classed as functional, cell-based. The essentials: as §2

The test system of experiment [17] is SNU-182. Description: Inhibition of TGFbeta1-induced epithelial-mesenchymal transition in human SNU182 cells assessed as reduction in downregulation of E-cadherin expression at 40 uM preincubated for 2 hrs followed by TGFbeta1 addition measured after 48 hrs by Western blot method. The experiment is classed as functional, cell-based. The essentials: as §1

Transcription factor Jun (Homo sapiens), sequence (P05412 whole entry): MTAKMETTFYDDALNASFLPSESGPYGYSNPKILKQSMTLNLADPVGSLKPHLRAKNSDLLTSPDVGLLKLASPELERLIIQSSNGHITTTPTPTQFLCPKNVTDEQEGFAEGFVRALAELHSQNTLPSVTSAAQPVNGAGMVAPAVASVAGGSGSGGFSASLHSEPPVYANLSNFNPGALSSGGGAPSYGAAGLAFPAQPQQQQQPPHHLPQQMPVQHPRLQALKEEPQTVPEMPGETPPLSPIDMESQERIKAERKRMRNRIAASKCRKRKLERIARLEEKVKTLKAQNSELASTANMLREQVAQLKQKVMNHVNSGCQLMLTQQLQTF
Mothers against decapentaplegic homolog 2 (Homo sapiens), sequence (Q15796 whole entry): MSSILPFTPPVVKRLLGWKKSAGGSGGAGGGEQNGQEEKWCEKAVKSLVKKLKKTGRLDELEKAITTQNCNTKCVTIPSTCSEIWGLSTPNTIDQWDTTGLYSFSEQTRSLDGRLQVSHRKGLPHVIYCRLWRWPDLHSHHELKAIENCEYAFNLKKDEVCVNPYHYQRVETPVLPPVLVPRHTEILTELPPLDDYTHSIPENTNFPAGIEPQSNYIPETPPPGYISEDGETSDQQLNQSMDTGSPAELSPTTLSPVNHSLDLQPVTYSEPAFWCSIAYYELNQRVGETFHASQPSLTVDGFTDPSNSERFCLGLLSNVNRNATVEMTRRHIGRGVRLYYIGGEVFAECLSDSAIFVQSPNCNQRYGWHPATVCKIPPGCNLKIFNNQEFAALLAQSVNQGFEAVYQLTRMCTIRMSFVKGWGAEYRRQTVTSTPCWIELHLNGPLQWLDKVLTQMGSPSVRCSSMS

For `CCn1c2ccccc2c2cc(/C=C/C(=O)CCc3ccc(O)c(OC)c3)ccc21`, the inhibition entry in experiment [1] and in experiment [5] was “Dose-dependent effect” each time. For the same compound, the inhibition entry in experiment [2], in experiment [4], in [6] and in experiment [8] was “Active” throughout. In [3], the “growth inhibition (GI)” value was “Dose-dependent effect”. In addition, the viability at 12.5 µM in experiment [7] is over 90%. The “growth inhibition (GI)” value in experiment [9] was “inactive”.
Take `COc1cc(CCC(C)=O)ccc1O`: the inhibition entry in experiment [10], in experiment [13], in [14] and in experiment [16] was “Active” throughout. Moreover, the inhibition result in experiment [11] and in [12] was “Dose-dependent effect” throughout. In addition, in experiment [15], the “growth inhibition (GI)” value is “inactive”. Besides, the inhibition entry in [17] was “inactive”.
